PubChem BioAssay AID635 (SRMLSC, 2007)
About 40 (3%) of roughly 1,300 compounds were called active. These entries were drawn from the full list. Results with a measured potency or affinity are listed apart. Values without a mark were called inactive. How the calls were made is not given here.

Experiment: growth inhibition of wild-type E. coli BW25113 pool, dose response, OD615 (AID 635);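 further: growth measured after 20 h with compound at 37 °C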
Settings: pooled mutant strains; at 100 µM (top of the series)
Outline: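 Material: Keio BW25113 knockout pool, 1,275 strains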

Structure (SMILES)	growth inhibition [%]
Cc1ccc(C(C(=O)NC2CCCC2)N(Cc2cccs2)C(=O)CNC(=O)c2cccs2)o1 (configuration not stated)	5.18
O=C(COc1ccccc1)Nc1nnc(-c2ccc(Cl)s2)o1	2.47
CCOc1ccc(OCCSc2nnnn2C2CCCCC2)cc1	2.59
COc1ccccc1N1CCN(C(=O)c2cc(-c3cccc(Cl)c3)on2)CC1	-2.98
O=C(Nc1nc2n(n1)C(c1ccc(Cl)cc1)CC(c1ccc(Cl)cc1)N2)c1ccco1 (configuration not stated)	9.43
CCOc1cccc(NC(=O)C2CC(=O)N(C)C(=Nc3cccc(F)c3)S2)c1 (configuration not stated)	-8.98
O=S(=O)(Nc1cc(Cl)ccc1N1CCCCC1)c1cccs1	3.05
Cc1csc(NC(=O)c2cccc(Cn3nc(C)c(Br)c3C)c2)n1	1.33
O=C1OC(c2ccc(O)cc2)(c2ccc(O)cc2)c2ccccc21	0.54
Cc1ccc(C2C(S(C)(=O)=O)=C(O)C(=O)N2c2ccccc2)cc1 (configuration not stated) (tested in a mixture with another compound)	3.27
CCCCOn1c(C)c(C(=O)OCC)c2c3nonc3ccc21	2.87
Oc1ccccc1-c1cc(-c2ccc3c(c2)OCCO3)n[nH]1	5.21
N#Cc1ccc(CSc2nnc(-c3cccs3)n2-c2ccccc2)cc1	-1.14
COC(=O)c1ccc(OC)c(CSc2nnc(COc3ccccc3)o2)c1	0.08
CCOc1cc(C)c(C(C)C)cc1S(=O)(=O)N1CC(C)OC(C)C1 (configuration not stated)	3.51
COc1cccc(-c2cc(C(=O)N3CC4(C)CC3CC(C)(C)C4)no2)c1 (configuration not stated)	0.09
Cc1cccc(Nc2nc(-c3ccccn3)cs2)n1	-0.44
CCOC(=O)c1nnn(-c2nonc2-n2cccc2)c1CN1CCC(C)CC1	3.87
Cc1ccc(SC/C(O)=C(\C#N)c2nc3ccccc3s2)cc1	0.79
O=C(CSc1nc2ccccc2o1)Nc1nc2c(s1)CCCC2	-2.1
COc1ccc2[nH]c3c(=O)n(CCCCC(=O)NCCN4CCCC4)c(=S)[nH]c3c2c1	-2.44
O=C(CN(C(=O)CNC(=O)c1ccco1)c1ccc(Cl)c(Cl)c1)NC1CCCCC1	1.85
COc1cc(-c2nc(Cc3ccccc3Cl)no2)cc(OC)c1OC	-4.44
COc1ccc(OCC(O)Cn2c(=N)n(Cc3ccccc3)c3ccccc32)cc1 (configuration not stated)	12.8
COc1cc2cc(C(c3nnnn3C3CCCCC3)N(C)C3CCCCC3)c(=O)[nH]c2cc1OC (configuration not stated)	-2.92
COc1ccc(NS(=O)(=O)c2ccc3oc(Nc4ccc5c(c4)OCCO5)nc3c2)cc1	-4.76
COc1ccc2[nH]c(=O)c(CN(C(=O)NC3CCCCC3)C3CCCCC3)cc2c1	-1.14
